Screens (PubChem)
This is one part of a sample in which hits are shown more often than they occur.
Lmaj promast: Leishmania major promastigote growth inhibition, primary screen; Leishmania major promastigotes, resazurin fluorescence viability; inhibition, % at 10 µM; 9% of 200,000 active; AID 1063, 2008; in the data active = inhibition above about 50%;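 also: promastigotes grown with compound for 44 hours at 28 °C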
Redox H2O2 prof: compounds producing H2O2 with reducing agent – biochemical, NIH compound library profiling, artefact control for MLSCN library redox annotation, primary screen; 0.03% of 200,000 active; activation, % at 10 µM; DTT-dependent redox cycling H2O2, phenol red/HRP absorbance; 100% = 100 µM peroxide control, 0% = buffer;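 active = activation of at least 50% relative to the plate's high and low controls in the primary single-dose screen; inactive = activation below 50%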;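 also: compound incubated with DTT at 0.8 mM final as the reducing agent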
T cruzi inh: inhibitors of intracellular T. cruzi growth, primary screen, luminescence, NIH3T3 host cells | T. cruzi beta-gal in NIH3T3, 90 h | inhibition, % (test concentration not listed) | 1.4% of 300,000 active | AID 1885, 2009;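 active = mean inhibition across valid replicates above about 55%, limit read from the data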;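 also: signal also drops with host cell toxicity which is not excluded here; 0% = plate median of DMSO wells and 100% = zero luminescence signal; higher percent means less beta-gal luminescence so fewer parasites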
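assay system = mouse NIH/3T3 fibroblasts infected with β-gal-expressing T. cruzi Tulahuen C4 | input = 5,000 NIH/3T3 host cells per well | buffer or medium = DMEM plus 2% FBS | timing = 3 h host attachment, then at least 90 h co-culture | measured by = GalScreen luminescence, 60 min | evaluation = luminescence reflecting intracellular parasite burden, expressed as percent inhibition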
Lipid droplet: inhibitors of hepatocyte lipid droplet formation, primary screen, imaging, high-throughput imaging, BODIPY stain; AML12 mouse hepatocytes, oleate lipid droplets; inhibition, % at 6.5 µM; 0.4% of 240,000 active; AID 1656, 2009;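 active = lipid droplet intensity inhibited by at least 50%, with more than 500 cells counted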
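Technique: fluorescence imaging, 20x objective, two fields per well / Assay system: AML12 hepatocytes (mouse) / Measure: % inhibition of lipid droplet signal / Doses: 6.5 µM single-point dosing / Incubation: overnight exposure / Reagent: 100 µM oleic acid challenge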
MPTP block: mitochondrial permeability transition pore inhibitors, primary screen, biochemical, isolated mouse mitochondria, absorbance | 1.4% of 360,000 active | Ca2+ swelling absorbance, 30 min | inhibition, % at 10 µM;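 active = inhibition of 50% or more, scaled per plate between neutral and stimulator controls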;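 also: 0% = DMSO wells given calcium and 100% = 1 mM EGTA wells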
* = called active by the depositor; nt = not tested or not shown.

SMILES	Lmaj promast	Redox H2O2 prof	T cruzi inh	Lipid droplet	MPTP block
O=C(NC12CC3CC(CC(C3)C1)C2)N(Cc1ccccc1)Cc1ccncc1	54.7*	-0.1	51.6	nt	2.1
COc1ccc(Nc2nc(-c3ccccc3)nc3ccccc23)c(OC)c1	48.4	0.1	64.6*	1.6	1.1
Cc1ccc(-c2nnnn2-c2ccc(C)cc2)cc1	33.4	-0.9	-2.2	21.6	-1.9
COc1cc(C#CC#CCN2CCCCC2)ccc1O	86.3*	2.0	-8.3	nt	0.3
CCN1CCN(C(=O)c2ccc(COc3ccc(Cl)cc3)o2)CC1	83.6*	3.7	26.7	nt	2.9
CCOc1ccc(/C=N/Nc2cc(=O)n(C)c(=O)n2C)cc1	70.8*	0.0	-3.6	16.1	0.2
O=C(N/N=C/c1ccc([N+](=O)[O-])s1)C(O)c1ccccc1 (stereo unspecified)	100.5*	0.1	76.7*	-19.5	1.6
CC(C)NC(=O)C1(C)CCN1C(=O)c1cccc(F)c1 (stereo unspecified)	nt	nt	nt	nt	-1.2
N#CCCN(CCN1CCCC1)S(=O)(=O)c1ccc(-c2ccc([N+](=O)[O-])cc2)cc1	93.0*	0.1	13.0	-5.0	-0.7
O=C(Nc1ccc(N2CCN(C(=O)c3ccccc3F)CC2)cc1)c1ncn[nH]1	2.2	-0.1	-71.3	0.7	1.3
COc1ccc(NC(=O)/C(C#N)=C/c2c(C)nn(-c3ccc(F)cc3)c2Cl)cc1Cl	95.6*	0.9	-1.0	3.5	8.6
CC1CCN(C(=S)Nc2ccc(SC(F)F)cc2)CC1	71.5*	0.2	-17.0	4.0	-0.4
COc1ccc(NC(=O)Cc2csc(NC(=O)Nc3ccccc3OC)n2)c(OC)c1	nt	nt	2.5	nt	-1.2
Cc1ccc(-n2c(N)c(C(=O)Nc3c(C)n(C)n(-c4ccccc4)c3=O)c3nc4ccccc4nc32)cc1	59.8*	0.3	12.9	7.0	-3.5
CC(C(=O)NC1CCCc2ccccc21)N1CCN(Cc2ccc3c(c2)OCO3)CC1 (stereo unspecified)	86.2*	-10.8	21.3	nt	1.0
OCC1CCCN(C2CCN(Cc3nc(Cc4cccc(C(F)(F)F)c4)no3)CC2)C1 (stereo unspecified)	88.8*	0.0	15.7	-4.6	1.3
CN1CCc2c(sc3c2C(=O)NC(c2ccco2)N3)C1 (stereo unspecified)	2.8	2.0	-18.3	nt	-1.9
Cc1cccc(Oc2ccc(S(=O)(=O)N3CCCCC3)cc2N)c1	79.7*	0.1	-5.1	-13.7	2.3
C=CCNC(=O)c1c(N)n(-c2cccc(S(N)(=O)=O)c2)c2nc3ccccc3nc12	84.0*	0.0	nt	nt	-1.3
CCOc1ccc(S(=O)(=O)N(C)CC(=O)NCc2ccco2)cc1	nt	nt	-1.0	-1.4	0.1
CCS(=O)(=O)c1ccc(C(=O)Nc2ccccc2OC)c(Cl)c1Cl	-2.5	-0.1	-11.1	-10.5	0.4
COc1ccc(C(=O)c2sc3nc(C)cc(-c4cccs4)c3c2N)cc1	72.9*	1.6	-2.8	-9.5	4.6
COc1ccc(CNCc2ccc3ccccc3c2)c(OC)c1	nt	nt	26.8	-8.1	20.1
O=S(=O)(c1ccccc1Cl)N1CCCC1c1nc(-c2ccccc2Cl)no1 (stereo unspecified)	88.6*	1.6	-3.8	nt	1.8
C=CCNC(=O)/C(C#N)=C\c1cc(Cl)c(OCC)c(OC)c1	85.5*	0.3	-8.9	-5.2	1.1
SMILES	Lmaj promast	Redox H2O2 prof	T cruzi inh	Lipid droplet	MPTP block
CCOC(=O)c1nnn(-c2ccc([N+](=O)[O-])cc2[N+](=O)[O-])c1C	47.9	-0.4	95.9*	2.1	-1.8
CC(C)(C)NCC(O)CON=C1c2ccccc2-c2ccccc21 (stereo unspecified)	98.8*	-0.6	24.0	2.8	1.9
O=S(=O)(/N=C(/NC(=S)Nc1ccccc1)c1ccccc1)c1ccc(Cl)cc1	nt	nt	7.1	20.0	0.7
O=C(CN1CCN(C(=O)c2cc(C3CC3)nn2-c2ccccc2)CC1)Nc1ccc(F)cc1	nt	nt	nt	nt	0.9
COc1ccc(-c2c(S(=O)(=O)c3ccccc3)cnn2-c2ccccc2)cc1	59.2*	-5.5	20.5	nt	1.7
COc1ccccc1N1CCN(C2=Nc3cccc4cccc2c34)CC1	77.2*	-0.7	52.4	-4.1	-1.4
CC(C1CCN(Cc2cn(C)nc2-c2cccc(Cl)c2)CC1)N1CCOCC1 (stereo unspecified)	69.3*	-0.8	-4.1	0.0	1.5
C=CCOc1c(Br)cc(CNc2ccc(NC(=O)C(C)C)cc2)cc1OCC	97.3*	0.2	1.5	-12.4	-2.7
O=C(c1cnn(-c2ccccc2)c1-n1cccc1)N1CCN(C2CCCCC2)CC1	75.0*	0.1	-0.2	5.3	0.8
COc1ccc(C(=O)CSc2nn3c(=O)c(C(C)(C)C)nnc3s2)cc1	11.4	0.4	-17.1	-1.2	-1.7
CCc1nccn1-c1cc(C(C)(C)C)nc2c(-c3ccc(Cl)cc3)cnn12	6.7	0.2	-24.7	20.7	0.3
Cc1ccc(-n2c(CCc3ccccc3)n[nH]c2=S)cc1C	nt	nt	10.0	1.2	-1.3
CCCCC(=O)Nc1cc(-c2nc3ncccc3o2)ccc1C	99.2*	0.6	-10.1	-8.8	-1.5
COc1ccc(-n2c(NCCN(C)C)nc3sc4c(c3c2=O)CCCCC4)cc1	58.3*	0.1	nt	2.5	-0.3
Cc1ccc(Nc2c([N+](=O)[O-])c(=O)oc3ccccc23)cc1	6.2	-0.4	-21.9	-4.9	-2.2
Cc1cc(=O)[nH]c(SCC(=O)N(CCC#N)c2ccccc2)c1C#N	-9.4	0.0	2.0	2.2	0.0
S=C(NCC1CCCCC1)Nc1cccnc1	5.8	-0.3	-10.2	20.3	0.8
Cc1[nH]c(C)c(S(=O)(=O)N2CCN(c3ccccc3F)CC2)c1C(=O)N1CCCCC1	nt	nt	-0.4	21.8	0.3
COc1ccc2[nH]c(=O)c(CN(C(=O)c3ccccn3)c3ccccc3)cc2c1	99.8*	-3.3	-4.1	nt	0.2
COc1ccc(NS(=O)(=O)c2cc(NC(=O)c3ccc(C)s3)ccc2N2CCOCC2)cc1	nt	nt	21.4	-27.2	1.4
CCCCN(CC)c1nc(-c2ccncc2)nc2ccccc12	7.9	0.1	53.6	-4.9	3.9
OC(COc1ccc2ccccc2c1Cl)CN1CCOCC1 (stereo unspecified)	91.9*	-0.1	-10.8	nt	2.6
